Activity data for seven compounds are collected here from ChEMBL document CHEMBL4145471, “New 1,5 and 2,5-disubstituted tetrazoles-dependent activity towards surface barrier of Candida albicans” (Eur J Med Chem, 2018).

Holding throughout (format): functional
The subject of assay [1] is Candida albicans. Description: Antifungal activity against Candida albicans ATCC 90028 at 0.125 ug/ml after 48 hrs relative to control. An outline of the steps: (§1)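 Planktonic broth microdilution per M27-A3 in MOPS-buffered RPMI 1640 (pH 7.0), final inoculum 1.8×10^3 cells/mL, compounds 0.0313–16 µg/mL from 1600 µg/mL stocks in ethanol or DMSO. Incubated at 35°C without agitation; OD405 read at 18 and 48 h. % inhibition was derived from test, sterility (no inoculum) and solvent growth-control wells. Amphotericin B at 0.5 µg/mL served as the 100% control.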

Assay [2] concerns Candida albicans. The assay is described as follows: Antifungal activity against Candida albicans ATCC 90028 at 2 ug/ml after 48 hrs relative to control. An outline of the steps:
as §1

Assay [3] deals with Candida albicans. Description: Antifungal activity against Candida albicans ATCC 90028 at 16 ug/ml after 18 hrs relative to control. A digest of the protocol:
as §1

Assay [4] relates to Candida albicans. The assay is described as follows: Antifungal activity against Candida albicans ATCC 90028 at 0.0313 ug/ml after 48 hrs relative to control.
Assay [5] deals with Candida albicans. The assay is described as follows: Antifungal activity against Candida albicans ATCC 90028 at 4 ug/ml after 18 hrs relative to control. A digest of the protocol:
as §1

Assay [6] deals with Candida albicans. The assay is described as follows: Antifungal activity against Candida albicans ATCC 90028 at 1 ug/ml after 48 hrs relative to control. An outline of the steps:
as §1

Assay [7] relates to Candida albicans. The assay is described as follows: Antifungal activity against Candida albicans ATCC 90028 at 0.0625 ug/ml after 18 hrs relative to control.
The subject of assay [8] is Candida albicans. The assay is described as follows: Antifungal activity against Candida albicans ATCC 90028 at 8 ug/ml after 18 hrs relative to control. A digest of the protocol: as §1
For assay [9], the system named is Candida albicans. Description: Antifungal activity against Candida albicans ATCC 90028 at 1 ug/ml after 18 hrs relative to control. An outline of the steps: as §1
In assay [10] the test system is Candida albicans. The assay is described as follows: Antifungal activity against Candida albicans ATCC 90028 at 0.25 ug/ml after 48 hrs relative to control. An outline of the steps:
(§2)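 Fluconazole (water stock, diluted in RPMI 1640) tested by CLSI M27-A3 broth microdilution against C. albicans ATCC 90028. Inoculum 1.8×10^3 cells/mL in RPMI 1640 buffered with MOPS, pH 7.0. Incubation at 35°C without agitation, read at 18 and 48 h. Growth by OD405 and visually; inhibition % calculated against solvent growth-control wells after subtracting sterility-control wells.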

Assay [11] deals with Candida albicans. The assay is described as follows: Antifungal activity against Candida albicans ATCC 90028 at 0.5 ug/ml after 18 hrs relative to control. An outline of the steps: as §1
For assay [12], the system named is Candida albicans. The assay is described as follows: Antifungal activity against Candida albicans ATCC 90028 at 0.5 ug/ml after 48 hrs relative to control. An outline of the steps:
as §1

Assay [13] concerns Candida albicans. Description: Antifungal activity against Candida albicans ATCC 90028 at 4 ug/ml after 48 hrs relative to control. A digest of the protocol: as §1
Assay [14] deals with Candida albicans. The assay is described as follows: Antifungal activity against Candida albicans ATCC 90028 at 0.0313 ug/ml after 18 hrs relative to control.
Assay [15] relates to Candida albicans. The assay is described as follows: Antifungal activity against Candida albicans ATCC 90028 at 0.125 ug/ml after 18 hrs relative to control. A digest of the protocol:
as §1

In assay [16] the test system is Candida albicans. Description: Antifungal activity against Candida albicans ATCC 90028 at 16 ug/ml after 48 hrs relative to control. An outline of the steps: as §1
Assay [17] deals with Candida albicans. The assay is described as follows: Antifungal activity against Candida albicans ATCC 90028 at 0.0625 ug/ml after 48 hrs relative to control. An outline of the steps: as §1
Assay [18] has as its system Candida albicans. Description: Antifungal activity against Candida albicans ATCC 90028 at 0.25 ug/ml after 18 hrs relative to control. A digest of the protocol:
as §2

In assay [19] the test system is Candida albicans. The assay is described as follows: Fungicidal activity against Candida albicans ATCC 90028 at 16 ug/ml after 48 hrs by M27-A3 microdilution method. An outline of the steps: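 After 48 h at 35°C in M27-A3 microdilution plates (compound at 16 µg/mL), 50 µL aliquots from treated and solvent-control wells were diluted 10^4 in PBS and plated on drug-free Sabouraud dextrose agar, then incubated 48 h at 35°C. Reduction R = lg CFU/mL control − lg CFU/mL treated; R ≥ 3 defined as fungicidal.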
A general note: In broth dilution the organism is exposed to a series of concentrations in liquid medium.

Assay [20] deals with Candida albicans. The assay is described as follows: Antifungal activity against Candida albicans ATCC 90028 at 8 ug/ml after 48 hrs relative to control. A digest of the protocol:
as §1

Assay [21] has as its system Candida albicans. Description: Antifungal activity against Candida albicans ATCC 90028 at 2 ug/ml after 18 hrs relative to control. A digest of the protocol:
as §1

For the compound `c1ccc(-c2nnn(CCCN3CCOCC3)n2)cc1`, the Activity with Candida albicans [1] was 97.95%; with Candida albicans [2] it was 98.84%; with Candida albicans [3], 97.02%; with Candida albicans [4], 98.98%; with Candida albicans [5] it was 99.64%; with Candida albicans [6], 98.87%. Also, the Activity was 99.93% in the assay on Candida albicans [7]; 99.94% with Candida albicans [8]; 80.42% in the assay with Candida albicans [9]; 99.13% in the assay with Candida albicans [10]; 99.52% in the assay on Candida albicans [11]; 99.59% in the assay on Candida albicans [12]. In addition, the Activity is given as 99.15% in the assay with Candida albicans [13]; 94.63% with Candida albicans [14]; 99.81% in the assay with Candida albicans [15]; 99.31% in the assay on Candida albicans [16]; 99.55% with Candida albicans [17]; 99.96% in the assay with Candida albicans [18]. In addition, the figures for the Activity in the assay on Candida albicans [19], in the assay with Candida albicans [20] and with Candida albicans [21] were -0.34 log10CFU/ml, 98.82% and 85.92%, respectively.

Take `ClCCCn1nnc(-c2ccccc2Cl)n1`: the Activity came out at 99.13% in the assay with Candida albicans [1]; 98.6% with Candida albicans [2]; 94.16% with Candida albicans [3]; 99.17% in the assay with Candida albicans [4]; 99.32% in the assay on Candida albicans [5]; 98.69% in the assay with Candida albicans [6]. Also, the Activity is 98.61% with Candida albicans [7]; 98.9% in the assay with Candida albicans [8]; 98.99% with Candida albicans [9]; 98.96% in the assay on Candida albicans [10]; 98.9% in the assay on Candida albicans [11]; 98.89% in the assay with Candida albicans [12]. Further, the Activity turned out to be 98.5% in the assay with Candida albicans [13]; 99.97% with Candida albicans [14]; 99.62% with Candida albicans [15]; 98.34% in the assay on Candida albicans [16]; 99.03% with Candida albicans [17]; 99.95% with Candida albicans [18]. In addition, the Activity stood at 0.51 log10CFU/ml in the assay with Candida albicans [19], 99.05% with Candida albicans [20] and 95% in the assay with Candida albicans [21].

As for `CCOC(=O)CCn1nnc(-c2ccc(C)cc2)n1`, the Activity stood at 98.72% in the assay with Candida albicans [1]; 98.95% in the assay with Candida albicans [2]; 99.98% in the assay on Candida albicans [3]; 98.81% with Candida albicans [4]; 98.99% with Candida albicans [5]; 96.34% with Candida albicans [6]. Also, the Activity in the assay on Candida albicans [7] is 99.51%; with Candida albicans [8], 99.61%; in the assay on Candida albicans [9], 45.15%; in the assay with Candida albicans [10], 98.95%; in the assay with Candida albicans [11], 99.07%; in the assay with Candida albicans [12] it was 99.16%. The Activity is listed as 98.95% in the assay with Candida albicans [13]; 99.31% in the assay on Candida albicans [14]; 99.76% in the assay on Candida albicans [15]; 99.37% in the assay with Candida albicans [16]; 98.79% in the assay with Candida albicans [17]; 98.38% in the assay on Candida albicans [18]. In addition, the Activity is listed as -0.23 log10CFU/ml in the assay with Candida albicans [19], 99.14% in the assay with Candida albicans [20] and 98.19% in the assay on Candida albicans [21].

`CCOC(=O)CCn1nnnc1-c1ccccc1Cl`: the Activity turned out to be 99.24% in the assay on Candida albicans [1]; 99.07% in the assay with Candida albicans [2]; 99.55% with Candida albicans [3]; 99.2% with Candida albicans [4]; 99.9% in the assay with Candida albicans [5]; 99.17% with Candida albicans [6]. For the same compound, the Activity is 99.98% in the assay on Candida albicans [7]; 99.99% in the assay on Candida albicans [8]; 87.68% with Candida albicans [9]; 99.02% in the assay on Candida albicans [10]; 97.11% with Candida albicans [11]; 99.06% with Candida albicans [12]. Also, the Activity in the assay with Candida albicans [13] was found to be 99.25%; in the assay with Candida albicans [14], 99.33%; in the assay on Candida albicans [15], 99.93%; with Candida albicans [16], 99.28%; in the assay on Candida albicans [17], 99.19%; in the assay on Candida albicans [18], 99.78%. Moreover, the Activity with Candida albicans [19] is -0.01 log10CFU/ml; in the assay on Candida albicans [20] it was 99.17%; in the assay on Candida albicans [21], 92.75%.

Regarding `Clc1ccc(-c2nnn(CCCN3CCOCC3)n2)cc1`, the Activity was 98.92% in the assay on Candida albicans [1]; 99.61% in the assay on Candida albicans [2]; 100% in the assay with Candida albicans [3]; 99.12% in the assay on Candida albicans [4]; 98.1% in the assay on Candida albicans [5]; 99.36% in the assay with Candida albicans [6]. Also, the Activity was 100% with Candida albicans [7]; 96.3% in the assay on Candida albicans [8]; 98.79% in the assay on Candida albicans [9]; 99.24% in the assay with Candida albicans [10]; 92.34% in the assay on Candida albicans [11]; 99.32% with Candida albicans [12]. Moreover, the Activity in the assay on Candida albicans [13] is 98.97%; with Candida albicans [14], 97.92%; in the assay with Candida albicans [15] it was 99.95%; with Candida albicans [16], 99.35%; in the assay on Candida albicans [17], 99.28%; in the assay with Candida albicans [18], 99.91%. Also, the Activity with Candida albicans [19] is recorded as 0.34 log10CFU/ml; in the assay on Candida albicans [20], 98.81%; with Candida albicans [21], 98.31%.

For the compound `CCOC(=O)CCn1nnnc1-c1ccccc1`, the Activity in the assay with Candida albicans [1] worked out at 99.01%; with Candida albicans [2], 97.06%; with Candida albicans [3], 99.13%; in the assay with Candida albicans [4], 99.23%; in the assay with Candida albicans [5], 98.44%; with Candida albicans [6] it was 98.87%. Also, the Activity stood at 99.37% with Candida albicans [7]; 99.4% in the assay on Candida albicans [8]; 95.93% in the assay on Candida albicans [9]; 98.01% with Candida albicans [10]; 98.87% with Candida albicans [11]; 98.96% with Candida albicans [12]. The Activity with Candida albicans [13] is given as 98.91%; with Candida albicans [14], 99.69%; in the assay with Candida albicans [15], 99.99%; with Candida albicans [16] it was 98.96%; in the assay on Candida albicans [17] it was 99.26%; in the assay with Candida albicans [18], 95.76%. Moreover, the results for the Activity in the assay with Candida albicans [19], in the assay on Candida albicans [20] and in the assay with Candida albicans [21] were 0.16 log10CFU/ml, 99.02% and 90.79%, respectively.

For the compound `ClCCCn1nnc(-c2ccc(Cl)cc2)n1`, the Activity in the assay on Candida albicans [1] is on record as 98.9%; in the assay with Candida albicans [2], 99.24%; in the assay with Candida albicans [3] it was 100%; in the assay on Candida albicans [4], 99%; in the assay on Candida albicans [5] it was 99.02%; in the assay with Candida albicans [6], 99.1%. Further, the Activity with Candida albicans [7] is given as 99.94%; in the assay on Candida albicans [8], 98.47%; in the assay on Candida albicans [9], 91.33%; with Candida albicans [10], 99.04%; in the assay on Candida albicans [11], 96.41%; with Candida albicans [12], 98.74%. In addition, the Activity with Candida albicans [13] was determined as 98.93%; in the assay on Candida albicans [14], 96.23%; in the assay on Candida albicans [15], 99.94%; in the assay on Candida albicans [16], 98.74%; with Candida albicans [17], 98.83%; in the assay with Candida albicans [18], 99.99%. Also, the values for the Activity with Candida albicans [19], in the assay with Candida albicans [20] and in the assay on Candida albicans [21] were 0.26 log10CFU/ml, 98.75% and 99.22%, respectively.
